Experiments:
THP-1 = assay: Cytotoxicity against human THP1 cells after 72 hrs by flow cytometry; assay type: cell-based; settings: THP-1, 72 h
Summary of the method: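 Late log-phase THP1 monocytes in phenol red-free RPMI 1640 with 10% FCS, 2% L-glutamine, 1% penicillin-streptomycin; compound range in duplicate, DMSO final <0.5% v/v; 72 h at 37 °C, 6% CO2; propidium iodide staining, live cells counted by flow cytometry; doxorubicin, pentamidine and solvent controls; IC50 by non-linear regression, mean of three independent experiments.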

[1] = Selectivity index, ratio of IC50 for human THP1 cells to IC50 for promastigotes of Leishmania donovani HOM/IN/01/2001; assay type: toxicity, cell-based, THP-1; settings: read-out: Selectivity Index
Leishmania donovani = assay: Antileishmanial activity against promastigotes of Leishmania donovani HOM/IN/01/2001 after 72 hrs by flow cytometry; assay type: functional, organism-based; settings: HOM/IN/01/2001, 72 h
Summary of the method: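 GFP-transfected late log-phase promastigotes in M199 with 10% FCS and 500 µg/mL G418, seeded at about 10⁵ parasites/mL; compounds in DMSO (final <0.5% v/v) over a concentration range in duplicate; 72 h at 27 °C; growth read by green fluorescence flow cytometry; DMSO and pentamidine controls; IC50 versus control by non-linear regression of dose-response curves.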

IC50 (Leishmania donovani) [µM]	Structure (SMILES)	IC50 (THP-1) [µM]	selectivity ratio [1]
39.1	N/C(=N\O)c1ccc(Nc2ccc(S(=O)(=O)C3=C(c4ccc(/C(N)=N/O)cc4)OC(c4ccccc4)(c4ccccc4)C3)cc2)cc1	> 50	> 1.3
> 50	N/C(=N\O)c1ccc(Nc2ccc(C3=C(S(=O)(=O)c4ccc(/C(N)=N/O)cc4)CC(c4ccccc4)(c4ccccc4)O3)cc2)cc1	48.9	< 1
> 50	CC1(Cc2ccccc2)CC(S(=O)(=O)c2ccc(Nc3ccc(/C(N)=N/O)cc3)cc2)=C(c2ccc(/C(N)=N/O)cc2)O1 (centres undefined)	47.6	< 1
30.1	CC1(Cc2ccccc2)CC(S(=O)(=O)c2ccc(/C(N)=N/O)cc2)=C(c2ccc(Nc3ccc(/C(N)=N/O)cc3)cc2)O1 (centres undefined)	9.8	0.3
> 50	N/C(=N\O)c1ccc(C2=C(S(=O)(=O)c3ccc(Nc4cccc(/C(N)=N/O)c4)cc3)CC(c3ccccc3)(c3ccccc3)O2)cc1	> 50	–
> 50	N/C(=N\O)c1ccc(S(=O)(=O)C2=C(c3ccc(Nc4cccc(/C(N)=N/O)c4)cc3)OC(c3ccccc3)(c3ccccc3)C2)cc1	48.1	< 1
> 50	CC1(Cc2ccccc2)CC(S(=O)(=O)c2ccc(Nc3cccc(/C(N)=N/O)c3)cc2)=C(c2ccc(/C(N)=N/O)cc2)O1 (centres undefined)	46.6	< 1
> 50	CC1(Cc2ccccc2)CC(S(=O)(=O)c2ccc(/C(N)=N/O)cc2)=C(c2ccc(Nc3cccc(/C(N)=N/O)c3)cc2)O1 (centres undefined)	44	< 0.9
39.1	N/C(=N\O)c1ccc(C2=C(S(=O)(=O)c3ccc(Nc4ccccc4/C(N)=N/O)cc3)CC(c3ccccc3)(c3ccccc3)O2)cc1	> 50	> 1.3
13.3	N/C(=N\O)c1ccc(S(=O)(=O)C2=C(c3ccc(Nc4ccccc4/C(N)=N/O)cc3)OC(c3ccccc3)(c3ccccc3)C2)cc1	47.8	3.6
48.3	CC1(Cc2ccccc2)CC(S(=O)(=O)c2ccc(Nc3ccccc3/C(N)=N/O)cc2)=C(c2ccc(/C(N)=N/O)cc2)O1 (centres undefined)	48.4	1
8.8	CC1(Cc2ccccc2)CC(S(=O)(=O)c2ccc(/C(N)=N/O)cc2)=C(c2ccc(Nc3ccccc3/C(N)=N/O)cc2)O1 (centres undefined)	48.1	5.5
50	N/C(=N\O)c1ccc(/C=C/c2ccc(S(=O)(=O)C3=C(c4ccc(/C(N)=N/O)cc4)OC(c4ccccc4)(c4ccccc4)C3)cc2)cc1	> 10	> 0.2
> 50	N/C(=N\O)c1ccc(/C=C/c2ccc(C3=C(S(=O)(=O)c4ccc(/C(N)=N/O)cc4)CC(c4ccccc4)(c4ccccc4)O3)cc2)cc1	41.3	< 0.9
> 50	CC1(Cc2ccccc2)CC(S(=O)(=O)c2ccc(/C=C/c3ccc(/C(N)=N/O)cc3)cc2)=C(c2ccc(/C(N)=N/O)cc2)O1 (centres undefined)	> 50	–
17.1	CC1(Cc2ccccc2)CC(S(=O)(=O)c2ccc(/C(N)=N/O)cc2)=C(c2ccc(/C=C/c3ccc(/C(N)=N/O)cc3)cc2)O1 (centres undefined)	23.4	1.4
8.3	CC1(Cc2ccccc2)CC(S(=O)(=O)c2ccc(/C(N)=N/O)cc2)=C(c2ccccc2)O1 (centres undefined)	54.7	6.6
99.5	CC1(Cc2ccccc2)CC(S(=O)(=O)c2ccc(/C(N)=N/O)cc2)=C(c2ccc(/C(N)=N/O)cc2)O1 (centres undefined)	99.5	1
> 125	N/C(=N\O)c1ccc(C(=O)CS(=O)(=O)c2ccccc2)cc1	> 125	–
> 125	N/C(=N\O)c1ccc(S(=O)(=O)CC(=O)c2ccccc2)cc1	> 125	–
> 125	N/C(=N\O)c1ccc(C(=O)CS(=O)(=O)c2ccc(/C(N)=N/O)cc2)cc1	> 125	–
20.6	N/C(=N\O)c1ccc(C2=C(S(=O)(=O)c3ccccc3)CC(c3ccccc3)(c3ccccc3)O2)cc1	30.6	1.5
17.6	N/C(=N\O)c1ccc(S(=O)(=O)C2=C(c3ccccc3)OC(c3ccccc3)(c3ccccc3)C2)cc1	37.9	2.1
74.3	N/C(=N\O)c1ccc(C2=C(S(=O)(=O)c3ccc(/C(N)=N/O)cc3)CC(c3ccccc3)(c3ccccc3)O2)cc1	119	1.6
30.3	CC1(Cc2ccccc2)CC(S(=O)(=O)c2ccccc2)=C(c2ccc(/C(N)=N/O)cc2)O1 (centres undefined)	94.6	3.1
–	COc1cccc2c1C(=O)c1c(O)c3c(c(O)c1C2=O)C[C@@](O)(C(=O)CO)C[C@@H]3O[C@H]1C[C@H](N)[C@H](O)[C@H](C)O1 [DOXORUBICIN]	0.008	–
11.2	N=C(N)c1ccc(OCCCCCOc2ccc(C(=N)N)cc2)cc1 [PENTAMIDINE]	31.2	2.8

— ChEMBL document CHEMBL1250547, “Synthesis and evaluation of original amidoximes as antileishmanial agents” (Bioorg Med Chem, 2010)
